Experimental data published in ChEMBL document CHEMBL3397044, “Discovery and in vitro and in vivo profiles of N-ethyl-N-[2-[3-(5-fluoro-2-pyridinyl)-1H-pyrazol-1-yl]ethyl]-2-(2H-1,2,3-triazol-2-yl)-benzamide as a novel class of dual orexin receptor antagonist” (Bioorg Med Chem, 2015).
In brackets after ≈: the same amount, converted by molar mass. Activity calls are given as the source filed them. No cut-off for these calls is given here.

What was measured:
[1] = tested on: Rattus norvegicus; assay: Toxicity in Wistar rat assessed as effect on rotarod performance at 10 mg/kg, ip administered 30 mins prior to the test by rotarod test; type: organism-based; design: dose 10 mg/kg, route intraperitoneal; settings: in vivo, 0.5 h
[2] = Oral bioavailability in dog at 3 mg/kg; type: ADME, organism-based, Canis lupus familiaris; settings: in vivo
Outline: (§1)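 Fasted male rats dosed orally at 10 mg/kg, and male dogs at 3 mg/kg (n = 3). Tmax read from the oral profile. F calculated against the iv arm (rat 2 mg/kg, dog 0.5 mg/kg).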

[3] = tested on: Rattus norvegicus; assay: Toxicity in Sprague-Dawley rat assessed as effect on rotarod performance at 3 to 30 mg/kg, ip administered 30 mins prior to the test by rotarod test; settings: in vivo, 0.5 h
[4] = Clearance in dog at 0.5 mg/kg, iv; type: ADME, organism-based, Canis lupus familiaris; design: dose 0.5 mg/kg, route intravenous; settings: in vivo
Outline: (§2)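 Male dogs given 0.5 mg/kg iv (n = 3). Vd and CL derived from the iv profile. T1/2 = ln2·Vd/CL.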

[5] = tested on: Ribosyldihydronicotinamide dehydrogenase (NQO2) (Homo sapiens); assay: Binding affinity to MT3 receptor (unknown origin) at 10 uM
[6] = Ratio of drug level in CSF to plasma in Sprague-Dawley rat at 10 mg/kg, po
[7] = tested on: Rattus norvegicus; assay: Sleep promoting effect in free moving Wistar rat with chronically implanted electrodes assessed as increase in duration of NREM sleep at 10 and 30 mg/kg, ip by polysomnogram recordings method; type: functional, organism-based; design: dose 30 mg/kg
Outline: (§3)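 Male Wistar rats, 10 weeks old, implanted under pentobarbital with frontal and parietal EEG screw electrodes plus EMG. Recovered ≥7 days, then singly housed and acclimated, tethered and freely moving. Dosed ip between 18:50 and 19:00, before lights-off. EEG filtered 0.16–30 Hz, EMG 5.3–1000 Hz, scored in 8-s epochs. Sleep latency = first 15 consecutive sleep epochs. Analysed over 2 h; n = 8–10; Dunnett or Steel tests.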

[8] = tested on: Rattus norvegicus; assay: Sleep promoting effect in free moving Wistar rat with chronically implanted electrodes assessed as reduction in latency until total sleep at 3 to 30 mg/kg, ip by polysomnogram recordings method; type: functional, organism-based; outline: as §3
[9] = target: T1, Orexin/Hypocretin receptor type 1 (Rattus norvegicus) (UniProt P56718); assay: Antagonist activity against rat OX1 receptor assessed as reduction in [Ala6,12]orexin-A-induced intracellular Ca2+ mobilization incubated for 30 mins by Fluo-4 AM dye based fluorescence assay; type: functional, cell-based
T1 sequence (whole entry): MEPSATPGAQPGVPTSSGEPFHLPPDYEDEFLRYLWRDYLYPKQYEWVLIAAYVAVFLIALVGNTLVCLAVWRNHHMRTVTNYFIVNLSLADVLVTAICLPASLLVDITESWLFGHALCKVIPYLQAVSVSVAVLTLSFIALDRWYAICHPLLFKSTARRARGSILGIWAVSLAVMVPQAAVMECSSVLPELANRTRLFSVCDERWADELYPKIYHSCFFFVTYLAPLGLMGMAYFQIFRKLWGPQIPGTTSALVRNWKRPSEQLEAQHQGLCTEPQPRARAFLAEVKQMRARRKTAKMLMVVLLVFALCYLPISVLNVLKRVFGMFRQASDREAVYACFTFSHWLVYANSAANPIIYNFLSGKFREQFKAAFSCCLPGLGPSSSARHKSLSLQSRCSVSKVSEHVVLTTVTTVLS
Outline: (§4)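 Cells seeded at 2.4 × 10⁴/well and cultured for 18 h. Compound added for 30 min at room temperature. Peak fluorescence minus basal was normalised to the maximal [Ala6,12]orexin-A response. Kb = IC50/(1+[L]/EC50). At least three independent runs in duplicate; mean ± SE.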

[10] = Clearance in Sprague-Dawley rat at 2 mg/kg, iv; type: ADME, organism-based; design: dose 2 mg/kg, route intravenous; settings: in vivo
Outline: (§5)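 Fasted male Sprague–Dawley rats (n = 3) given 2 mg/kg iv. Vd and CL taken from the iv profile. T1/2 calculated as ln2·Vd/CL.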

[11] = Tmax in Sprague-Dawley rat at 10 mg/kg, po; type: ADME, organism-based; design: dose 10 mg/kg, route oral; settings: in vivo; outline: as §1
[12] = tested on: Rattus norvegicus; assay: Sleep promoting effect in ip dosed free moving Wistar rat with chronically implanted electrodes assessed as by polysomnogram recordings method; settings: read-out: MED
[13] = tested on: Rattus norvegicus; assay: Sleep promoting effect in free moving Wistar rat with chronically implanted electrodes assessed as increase in duration of REM sleep at 10 and 30 mg/kg, ip after 2 hrs by polysomnogram recordings method; type: functional, organism-based; design: dose 30 mg/kg; outline: as §3
[14] = Drug excretion in rat urine; type: ADME; settings: read-out: Drug excretion
[15] = target: T2, Orexin receptor type 2 (Rattus norvegicus) (UniProt P56719); assay: Antagonist activity against rat OX2 receptor assessed as reduction in [Ala6,12]orexin-A-induced intracellular Ca2+ mobilization incubated for 30 mins by Fluo-4 AM dye based fluorescence assay; type: functional, cell-based; outline: as §4
T2 sequence (whole entry): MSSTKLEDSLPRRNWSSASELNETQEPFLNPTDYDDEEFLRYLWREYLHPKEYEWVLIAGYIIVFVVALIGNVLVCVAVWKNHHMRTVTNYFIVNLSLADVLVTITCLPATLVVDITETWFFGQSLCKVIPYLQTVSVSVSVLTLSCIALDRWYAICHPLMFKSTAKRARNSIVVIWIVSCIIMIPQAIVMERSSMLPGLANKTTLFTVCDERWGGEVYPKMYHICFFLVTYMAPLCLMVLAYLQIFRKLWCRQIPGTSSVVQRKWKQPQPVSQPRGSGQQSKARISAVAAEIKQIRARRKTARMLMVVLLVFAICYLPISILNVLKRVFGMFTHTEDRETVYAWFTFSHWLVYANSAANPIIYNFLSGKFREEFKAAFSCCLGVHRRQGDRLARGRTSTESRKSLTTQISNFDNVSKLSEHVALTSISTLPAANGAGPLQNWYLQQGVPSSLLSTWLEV

[16] = Drug metabolism in rat liver microsomes at 5 uM after 15 mins; type: ADME; settings: read-out: Drug metabolism
Outline: (§6)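 Liver microsomes at 1 mg protein/mL with 5 µM compound, incubated 15 min. Value reported as percentage of compound metabolized.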

[17] = Drug metabolism in dog liver microsomes at 5 uM after 15 mins; type: ADME, Canis lupus familiaris; settings: read-out: Drug metabolism; outline: as §6
[18] = Half life in dog at 0.5 mg/kg, iv; type: ADME, organism-based, Canis lupus familiaris; design: dose 0.5 mg/kg, route intravenous; settings: in vivo; outline: as §2
[19] = Volume of distribution in Sprague-Dawley rat at 2 mg/kg, iv; type: ADME, organism-based; design: dose 2 mg/kg, route intravenous; settings: in vivo; outline: as §5
[20] = Half life in Sprague-Dawley rat at 2 mg/kg, iv; type: ADME, organism-based; design: dose 2 mg/kg, route intravenous; settings: in vivo; outline: as §5
[21] = Solubility in pH 6.8 phosphate buffer; type: physicochemical
Outline: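 Aqueous solubility measured in pH 6.8 phosphate buffer.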

[22] = Oral bioavailability in Sprague-Dawley rat at 10 mg/kg; type: ADME, organism-based; settings: in vivo; outline: as §1
[23] = Drug metabolism in human liver microsomes at 5 uM after 15 mins; type: ADME; settings: read-out: Drug metabolism; outline: as §6
[24] = Tmax in dog at 3 mg/kg, po; type: ADME, organism-based, Canis lupus familiaris; design: dose 3 mg/kg, route oral; settings: in vivo; outline: as §1
[25] = Drug excretion in rat bile; type: ADME, tissue-based; settings: read-out: Drug excretion
[26] = Ratio of drug level in brain to plasma in Sprague-Dawley rat at 10 mg/kg, po; settings: read-out: BPR
[27] = Cmax in free moving Wistar rat with chronically implanted electrodes 3 mg/kg, ip after 0.33 hrs; type: ADME, organism-based; design: dose 3 mg/kg, route intraperitoneal; settings: in vivo
[28] = Volume of distribution in dog at 0.5 mg/kg, iv; type: ADME, organism-based, Canis lupus familiaris; design: dose 0.5 mg/kg, route intravenous; settings: in vivo; outline: as §2
[29] = Oral bioavailability in Sprague-Dawley rat at 30 mg/kg; type: ADME, organism-based; settings: in vivo
[30] = target: T3, Orexin/Hypocretin receptor type 1 (Homo sapiens) (UniProt O43613); assay: Antagonist activity against human OX1 receptor expressed in CHO cells assessed as reduction in [Ala6,12]orexin-A-induced intracellular Ca2+ mobilization incubated for 30 mins by Fluo-4 AM dye based fluorescence assay; type: functional, cell-based
T3 sequence (whole entry): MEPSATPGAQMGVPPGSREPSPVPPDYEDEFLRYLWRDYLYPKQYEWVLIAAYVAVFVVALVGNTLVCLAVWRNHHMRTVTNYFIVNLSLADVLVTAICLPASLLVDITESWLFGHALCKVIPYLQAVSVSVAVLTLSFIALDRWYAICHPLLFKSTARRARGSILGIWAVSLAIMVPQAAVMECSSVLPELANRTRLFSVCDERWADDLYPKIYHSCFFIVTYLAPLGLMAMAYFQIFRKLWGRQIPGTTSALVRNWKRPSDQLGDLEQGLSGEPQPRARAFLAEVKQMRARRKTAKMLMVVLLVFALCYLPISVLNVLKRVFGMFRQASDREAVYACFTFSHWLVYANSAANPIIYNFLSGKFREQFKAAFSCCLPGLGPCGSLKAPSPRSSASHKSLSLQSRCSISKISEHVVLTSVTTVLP
Outline: (§7)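 Cells seeded 2.4 × 10⁴/well, cultured 18 h. Loaded with Fluo-4 AM (0.5 µM final) in HBSS, 20 mM HEPES, 0.1% BSA, 2.5 mM probenecid, 0.2 mg/mL amaranth, pH 7.4, 37 °C 1 h. Washed, then antagonist for 30 min at room temperature. Peak minus basal fluorescence normalized to the [Ala6,12]orexin-A maximum. Kb = IC50/(1+[L]/EC50). At least three independent runs in duplicate.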

[31] = Ratio of drug level in brain to plasma in Sprague-Dawley rat at 30 mg/kg, ip; type: ADME, organism-based; design: dose 30 mg/kg, route intraperitoneal; settings: read-out: BPR
Outline: (§8)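 Male rats dosed ip at 30 mg/kg. Drug concentrations measured in brain, CSF and plasma, and reported as brain/plasma and CSF/plasma ratios.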

[32] = target: T4, Orexin receptor type 2 (Homo sapiens) (UniProt O43614); assay: Antagonist activity against human OX2 receptor expressed in CHO cells assessed as reduction in [Ala6,12]orexin-A-induced intracellular Ca2+ mobilization incubated for 30 mins by Fluo-4 AM dye based fluorescence assay; type: functional, cell-based; outline: as §7
T4 sequence (whole entry): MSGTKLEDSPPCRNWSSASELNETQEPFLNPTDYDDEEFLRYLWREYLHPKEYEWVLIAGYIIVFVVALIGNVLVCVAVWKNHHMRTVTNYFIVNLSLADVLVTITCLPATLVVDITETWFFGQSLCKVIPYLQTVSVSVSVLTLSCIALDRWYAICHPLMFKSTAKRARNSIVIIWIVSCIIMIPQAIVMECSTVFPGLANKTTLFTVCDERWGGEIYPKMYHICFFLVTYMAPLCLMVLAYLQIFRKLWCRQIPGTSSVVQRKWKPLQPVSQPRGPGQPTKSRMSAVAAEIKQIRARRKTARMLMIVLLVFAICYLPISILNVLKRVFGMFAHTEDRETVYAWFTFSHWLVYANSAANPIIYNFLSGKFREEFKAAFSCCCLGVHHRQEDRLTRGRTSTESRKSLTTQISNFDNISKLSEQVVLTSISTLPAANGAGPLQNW

[33] = Tmax in Sprague-Dawley rat at 30 mg/kg, po; type: ADME, organism-based; design: dose 30 mg/kg, route oral; settings: in vivo
[34] = Ratio of drug level in CSF to plasma in Sprague-Dawley rat at 30 mg/kg, ip; type: ADME, organism-based; design: dose 30 mg/kg, route intraperitoneal; outline: as §8

Cc1ccc(-c2nc3ccc(C)cn3c2CC(=O)N(C)C)cc1 [ZOLPIDEM]
Activity [1]: Toxic

CCN(CCn1ccc(-c2ccc(F)cn2)n1)C(=O)c1ccccc1-n1nccn1
bioavailability [2]: 80.2%
Activity [3]: Non-toxic
clearance [4]: 9.97 mL/min/kg
Activity [5]: 66%
Kp [6]: 0.06
Activity [7]: Active
Activity [8]: Dose-dependent effect
Kb [9]: 5.08 nM
clearance [10]: 66 mL/min/kg
Tmax [11]: 50 min
minimal effective dose [12]: 3 mg/kg
Activity [13]: inactive
dose excreted [14]: 0.4%
Kb [15]: 6.06 nM
metabolised at 0.25 h, 5 µM [16]: 79.9%
metabolised at 0.25 h, 5 µM [17]: 7.3%
half-life [18]: 57.7 min
Vd [19]: 1.71 L/kg
half-life [20]: 17.9 min
solubility [21]: 30.2 µg/mL (≈ 74.5 µM)
bioavailability [22]: 14.9%
metabolised at 0.25 h, 5 µM [23]: 24.1%
Tmax [24]: 40 min
dose excreted [25]: 0.2%
Kp [26]: 0.17
Cmax [27]: 728 nM
Vd [28]: 0.745 L/kg

CCN(CCn1ccc(-c2ccc(F)cn2)n1)C(=O)c1cc(C)ccc1-c1ncccn1
bioavailability [2]: 100%
clearance [4]: 13.1 mL/min/kg
clearance [10]: 65.2 mL/min/kg
bioavailability [29]: 4.62%
metabolised at 0.25 h, 5 µM [16]: 97.3%
metabolised at 0.25 h, 5 µM [17]: 10.1%
half-life [18]: 67.8 min
Vd [19]: 1.79 L/kg
Kb [30]: 2.52 nM
half-life [20]: 19.1 min
Kp [31]: 0.13
Kb [32]: 4.01 nM
metabolised at 0.25 h, 5 µM [23]: 19.7%
Tmax [24]: 30 min
Tmax [33]: 40 min
Kp [34]: 0.03
Vd [28]: 1.29 L/kg
